Here are results for 22 molecules from ChEMBL document CHEMBL3232993, “Design, synthesis, and structure-activity relationship of a novel series of GluN2C-selective potentiators” (J Med Chem, 2014).

Format in all cases: cell-based
Assay [1] deals with Ionotropic glutamate receptor NMDA 1/2D (Rattus norvegicus) (UniProt P35439+Q62645). Kind of assay: Potentiation of rat recombinant GluN1/GluN2D expressed in Xenopus laevis oocytes assessed as increase in glutamate/glycine-induced current response at 30 uM by two-electrode voltage clamp technique relative to control. The method in brief:
(§1)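 Two-electrode voltage clamp at −40 mV on Xenopus oocytes coexpressing GluN1 with GluN2A, 2B, 2C or 2D. […] Compounds came from 20 mM DMSO stocks, with 0.05–0.5% final DMSO. Some GluN2A oocytes were injected with K-BAPTA to limit current run-up. Recording solution was pH 7.4, 23 °C.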
(In general: Two-electrode voltage clamp is typically applied to oocytes expressing channels or transporters.)

In assay [2] the target is Glutamate NMDA receptor; Grin1/Grin2b (Rattus norvegicus) (UniProt P35439+Q00960). In words: Potentiation of rat recombinant GluN1/GluN2B expressed in Xenopus laevis oocytes assessed as increase in glutamate/glycine-induced current response at 30 uM by two-electrode voltage clamp technique relative to control. In a few lines: as §1
The target of assay [3] is Glutamate NMDA receptor; Grin1/Grin2c (Rattus norvegicus, UniProt P35439+Q00961). In words: Potentiation of rat recombinant GluN1/GluN2C expressed in Xenopus laevis oocytes assessed as increase in glutamate/glycine-induced current response by two-electrode voltage clamp technique relative to control.
Assay [4] concerns the target Glutamate NMDA receptor; Grin1/Grin2c (Rattus norvegicus) (UniProt P35439+Q00961). In words: Potentiation of rat recombinant GluN1/GluN2C expressed in Xenopus laevis oocytes assessed as increase in glutamate/glycine-induced current response at 30 uM by two-electrode voltage clamp technique relative to control. In a few lines:
as §1

In assay [5] the target is Glutamate NMDA receptor; Grin1/Grin2a (Rattus norvegicus) (UniProt P35439+Q00959). In words: Potentiation of rat recombinant GluN1/GluN2A expressed in Xenopus laevis oocytes assessed as increase in glutamate/glycine-induced current response at 30 uM by two-electrode voltage clamp technique relative to control. The method in brief: as §1

SMILES strings stand for the structures.

By EC50 is commonly meant the concentration needed to bring the measured effect to its halfway point. Turning to `COC(=O)c1ccc(C2C(C(C)=O)=C(O)C(=O)N2CCc2c[nH]c3ccccc23)c(O)c1` (configuration not stated), the Activity in assay [1] amounted to 88%; in assay [2], 86%; in assay [4] it was 173%; in assay [5] it was 107%. Further, the EC50 in assay [3] is 15 µM. Moreover, the max activation in assay [4] stood at 202%.
Regarding `COC(=O)c1ccc(C2C(C(=O)c3cccnc3)=C(O)C(=O)N2CCc2c(C)[nH]c3ccccc23)cc1` (configuration not stated), the Activity was found to be 82% in assay [1], 77% in assay [2], 174% in assay [4] and 82% in assay [5]. For the same molecule, the EC50 in assay [3] worked out at 13 µM. Moreover, in assay [4], the max activation was found to be 204%.
`COC(=O)c1ccc(C2C(C(=O)C(C)(C)C)=C(O)C(=O)N2CCc2c[nH]c3ccccc23)cc1` (configuration not stated): the Activity in assay [1] was determined as 79%; in assay [2], 93%; in assay [4] it was 129%; in assay [5] it was 87%. In assay [3], the concentration giving a half-maximal response (EC50) turned out to be 52 µM. The max activation in assay [4] came to 187%.
Regarding `CCOC(=O)c1ccc(C2C(C(=O)c3ccncc3)=C(O)C(=O)N2CCc2c[nH]c3ccccc23)cc1` (configuration not stated), the Activity in assay [1] was determined as 86%; in assay [2], 91%; in assay [4], 223%; in assay [5] it was 109%. Also, the EC50 in assay [3] was found to be 9.7 µM. Besides, in assay [4], the max activation amounted to 245%.
As to `COC(=O)c1ccc(C2C(C(C)=O)=C(O)C(=O)N2CCc2c[nH]c3ccccc23)c(C)c1` (configuration not stated), the Activity in assay [1] was 85%; in assay [2], 95%; in assay [4], 129%; in assay [5], 101%. Besides, the 50% effective concentration (EC50) in assay [3] is 35 µM. The max activation in assay [4] is 165%.
Consider `COC(=O)c1ccc(C2C(C(C)=O)=C(O)C(=O)N2CCc2c[nH]c3ccccc23)cc1O` (configuration not stated), for which the Activity in assay [1] worked out at 90%; in assay [2], 79%; in assay [4], 123%; in assay [5], 81%. Besides, in assay [3], the EC50 came to 29 µM. In addition, the max activation in assay [4] is 151%.
Take `CCOC(=O)c1ccc(C2C(C(C)=O)=C(O)C(=O)N2CCc2c[nH]c3ccccc23)cc1` (configuration not stated): the Activity in assay [1] came out at 91%; in assay [2] it was 83%; in assay [4] it was 201%; in assay [5] it was 104%. Besides, the EC50 in assay [3] is 15 µM. Also, in assay [4], the max activation was determined as 237%.
For the molecule `COC(=O)c1ccc(C2C(C(=O)c3cccc(Cl)c3)=C(O)C(=O)N2CCc2c[nH]c3ccccc23)cc1` (configuration not stated), the Activity in assay [1] is 83%; in assay [2], 83%; in assay [4] it was 145%; in assay [5], 107%. For the same molecule, the EC50 in assay [3] was determined as 8.7 µM. For the same molecule, the max activation in assay [4] came out at 145%.
For the molecule `COC(=O)c1ccc(C2C(C(=O)c3cccnc3)=C(O)C(=O)N2CCc2c[nH]c3c(Cl)cccc23)cc1` (configuration not stated), the Activity in assay [1] turned out to be 78%; in assay [2], 85%; in assay [4] it was 127%; in assay [5] it was 90%. The EC50 in assay [3] worked out at 7 µM. The max activation in assay [4] was 128%.
On to `COC(=O)c1ccc(C2C(C(=O)c3cccnc3)=C(O)C(=O)N2CCc2c[nH]c3cc(F)ccc23)cc1` (configuration not stated), for which the Activity was determined as 82% in assay [1], 64% in assay [2], 163% in assay [4] and 94% in assay [5]. The EC50 in assay [3] turned out to be 13 µM. In addition, the max activation in assay [4] worked out at 167%.
In the case of `CCCC(=O)OC1=C(C(C)=O)C(c2ccc(C(=O)OC)cc2)N(CCc2c(C)[nH]c3ccccc23)C1=O` (configuration not stated), the Activity in assay [1] worked out at 93%; in assay [2], 93%; in assay [4], 186%; in assay [5], 112%. Also, the EC50 in assay [3] is 17 µM. In addition, the max activation in assay [4] amounted to 184%.
In the case of `COC(=O)c1ccc(C2C(C(=O)c3cccc(C)c3)=C(O)C(=O)N2CCc2c[nH]c3ccccc23)cc1` (configuration not stated), the Activity was found to be 84% in assay [1], 90% in assay [2], 122% in assay [4] and 97% in assay [5]. Besides, the EC50 in assay [3] turned out to be 16 µM. In assay [4], the max activation was 131%.
Take `COC(=O)c1ccc(C2C(C(=O)c3cccnc3)=C(O)C(=O)N2CCc2c[nH]c3c(F)cccc23)cc1` (configuration not stated): the Activity in assay [1] amounted to 86%; in assay [2], 84%; in assay [4], 161%; in assay [5], 105%. The EC50 in assay [3] is 18 µM. Besides, the max activation in assay [4] came to 191%.
On to `COC(=O)c1ccc(C2C(C(C)=O)=C(OC)C(=O)N2CCc2c[nH]c3ccccc23)cc1` (configuration not stated), for which the Activity came out at 82% in assay [1], 91% in assay [2], 127% in assay [4] and 109% in assay [5]. The 50% effective concentration (EC50) in assay [3] came to 37 µM. Also, the max activation in assay [4] stood at 163%.
As for `C=CC(=O)OC1=C(C(C)=O)C(c2ccc(C(=O)OC)cc2)N(CCc2c(C)[nH]c3ccccc23)C1=O` (configuration not stated), the Activity in assay [1] was 100%; in assay [2], 104%; in assay [4], 125%; in assay [5], 106%. The half-maximal effective concentration (EC50) in assay [3] was 105 µM. For the same molecule, the max activation in assay [4] amounted to 208%.
In the case of `CCOC(=O)c1ccc(C2C(C(C)=O)=C(O)C(=O)N2CCc2c[nH]c3ccccc23)c(O)c1` (configuration not stated), the Activity in assay [1] stood at 88%; in assay [2], 100%; in assay [4], 145%; in assay [5], 110%. In assay [3], the concentration giving a half-maximal response (EC50) stood at 40 µM. Moreover, the max activation in assay [4] came out at 194%.
As for `COC(=O)c1ccc(C2C(C(=O)c3cccnc3)=C(O)C(=O)N2CCc2c[nH]c3cc(Cl)ccc23)cc1` (configuration not stated), the Activity in assay [1] is 86%; in assay [2], 66%; in assay [4], 170%; in assay [5], 93%. In addition, in assay [3], the EC50 worked out at 8.5 µM. Also, in assay [4], the max activation is 204%.
For `CCOC(=O)c1ccc(C2C(C(=O)c3cccnc3)=C(O)C(=O)N2CCc2c[nH]c3ccccc23)cc1` (configuration not stated), the Activity in assay [1] stood at 83%; in assay [2] it was 71%; in assay [4] it was 201%; in assay [5] it was 97%. For the same molecule, the EC50 in assay [3] worked out at 8.2 µM. Also, in assay [4], the max activation came to 207%.
In the case of `CCOC(=O)c1ccc(C2C(C(C)=O)=C(O)C(=O)N2CCc2c(C)[nH]c3ccccc23)cc1` (configuration not stated), the Activity in assay [1] is 85%; in assay [2], 99%; in assay [4], 220%; in assay [5], 108%. In addition, in assay [3], the half-maximal effective concentration (EC50) came to 13 µM. In assay [4], the max activation was determined as 265%.
Take `CCC(=O)C1=C(O)C(=O)N(CCc2c[nH]c3ccccc23)C1c1ccc(C(=O)OC)cc1` (configuration not stated): the Activity in assay [1] was determined as 78%; in assay [2] it was 77%; in assay [4], 160%; in assay [5], 85%. Besides, the concentration for a half-maximal effect (EC50) in assay [3] amounted to 24 µM. In assay [4], the max activation was determined as 204%.
Turning to `COC(=O)c1ccc(C2C(C(C)=O)=C(O)C(=O)N2CCc2c[nH]c3c(C)cccc23)cc1` (configuration not stated), the Activity in assay [1] came to 92%; in assay [2] it was 81%; in assay [4], 121%; in assay [5], 98%. Besides, the EC50 in assay [3] is 25 µM. Further, in assay [4], the max activation stood at 139%.
Consider `COC(=O)c1ccc(C2C(C(=O)c3cccc(F)c3)=C(O)C(=O)N2CCc2c[nH]c3ccccc23)cc1` (configuration not stated), for which the Activity worked out at 78% in assay [1], 83% in assay [2], 133% in assay [4] and 98% in assay [5]. In addition, the 50% effective concentration (EC50) in assay [3] was found to be 11 µM. Besides, the max activation in assay [4] is 136%.
